Measured values: ChEMBL document CHEMBL3407478, “Development of a series of aryl pyrimidine kynurenine monooxygenase inhibitors as potential therapeutic agents for the treatment of Huntington's disease” (J Med Chem, 2015)

Assays:
[1] = Fraction unbound in rat plasma; format: ADME, cell-free
[2] = system: Cortex; assay: Dose normalized AUC (0 to infinity) in Sprague-Dawley rat cortex at 10 mg equivalents/kg, po after 0.25 to 12 hrs; format: ADME, organism-based; conditions: in vivo
Summary of the method: (§1)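 Male Sprague-Dawley rats given a single oral dose of 10 mg equiv/kg as a 2 mg equiv/mL solution in 10% hydroxypropyl-β-cyclodextrin. Plasma, liver, kidney, cortex, striatum and CSF levels were measured from 0.25 to 12 h. Brain tissue was taken from nonperfused brains. CSF AUCN covers 0–8 h because the elimination phase was undefined.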

[3] = target: Kynurenine 3-monooxygenase (Homo sapiens, UniProt O15229); assay: Inhibition of human KMO transfected in CHO cells assessed as conversion of kynurenine to 3-hydroxykynurenine by LC-MS/MS analysis; format: cell-based
Sequence of Kynurenine 3-monooxygenase (O15229 whole entry): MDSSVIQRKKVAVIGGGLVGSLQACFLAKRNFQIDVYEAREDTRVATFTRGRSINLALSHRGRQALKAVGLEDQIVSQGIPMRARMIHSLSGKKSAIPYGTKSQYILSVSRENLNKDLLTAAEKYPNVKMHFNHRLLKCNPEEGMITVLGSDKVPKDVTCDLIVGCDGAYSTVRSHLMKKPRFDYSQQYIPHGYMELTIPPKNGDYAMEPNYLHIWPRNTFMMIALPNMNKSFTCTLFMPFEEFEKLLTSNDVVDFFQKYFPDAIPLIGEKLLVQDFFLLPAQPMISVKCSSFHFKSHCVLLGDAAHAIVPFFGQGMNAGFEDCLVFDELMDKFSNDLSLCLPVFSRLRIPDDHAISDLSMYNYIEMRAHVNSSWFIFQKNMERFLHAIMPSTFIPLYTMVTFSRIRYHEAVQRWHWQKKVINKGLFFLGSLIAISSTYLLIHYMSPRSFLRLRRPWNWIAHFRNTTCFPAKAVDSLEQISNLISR

[4] = Half life in Sprague-Dawley rat brain at 12 mg equivalents/kg, po; format: ADME, tissue-based
[5] = Tmax in Sprague-Dawley rat brain at 6.2 mg equivalents/kg, iv; format: ADME, tissue-based
Summary of the method: (§2)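 Nonfasted male Sprague-Dawley rats (300−370 g). Single iv tail-vein dose of 6.2 mg equiv/kg (1.24 mg equiv/mL in DMSO:PEG400:water 10:40:50) or oral gavage of 12 mg equiv/kg (1.20 mg equiv/mL in 10% hydroxypropyl-β-cyclodextrin). Terminal bleeds under isoflurane (N = 3) at 0.083−24 h; heparin plasma; tissues snap-frozen.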

[6] = Tmax in Sprague-Dawley rat brain at 12 mg equivalents/kg, po; format: ADME, tissue-based; summary of the method: as §2
[7] = system: Plasma; assay: Dose normalized AUC (0 to infinity) in Sprague-Dawley rat plasma at 10 mg equivalents/kg, po after 0.25 to 12 hrs; format: ADME, organism-based; conditions: in vivo; summary of the method: as §1

For `O=C(O)c1cc(-c2ccc(OC3CC3)c(Cl)c2)ncn1`, the fraction unbound [1] was 0.05, the AUC/dose [2] was 0.056 µM·kg·h/mg and the IC50 [3] was 8 nM. The half-life [4] was 1.7 h, the Tmax [5] was 4.98 min and the Tmax [6] was 1 h. For the same molecule, the AUC/dose [7] was 5.3 µM·kg·h/mg.
